Data on 1 compound can be found in ChEMBL document CHEMBL3124788, “Identification of human presequence protease (hPreP) agonists for the treatment of Alzheimer's disease” (Eur J Med Chem, 2014).

The source made the active and inactive calls. The rule behind the calls is not given here.

Experiment [1] deals with T1, Presequence protease, mitochondrial (Homo sapiens, UniProt Q5JRX3).
T1 sequence (Q5JRX3 whole entry): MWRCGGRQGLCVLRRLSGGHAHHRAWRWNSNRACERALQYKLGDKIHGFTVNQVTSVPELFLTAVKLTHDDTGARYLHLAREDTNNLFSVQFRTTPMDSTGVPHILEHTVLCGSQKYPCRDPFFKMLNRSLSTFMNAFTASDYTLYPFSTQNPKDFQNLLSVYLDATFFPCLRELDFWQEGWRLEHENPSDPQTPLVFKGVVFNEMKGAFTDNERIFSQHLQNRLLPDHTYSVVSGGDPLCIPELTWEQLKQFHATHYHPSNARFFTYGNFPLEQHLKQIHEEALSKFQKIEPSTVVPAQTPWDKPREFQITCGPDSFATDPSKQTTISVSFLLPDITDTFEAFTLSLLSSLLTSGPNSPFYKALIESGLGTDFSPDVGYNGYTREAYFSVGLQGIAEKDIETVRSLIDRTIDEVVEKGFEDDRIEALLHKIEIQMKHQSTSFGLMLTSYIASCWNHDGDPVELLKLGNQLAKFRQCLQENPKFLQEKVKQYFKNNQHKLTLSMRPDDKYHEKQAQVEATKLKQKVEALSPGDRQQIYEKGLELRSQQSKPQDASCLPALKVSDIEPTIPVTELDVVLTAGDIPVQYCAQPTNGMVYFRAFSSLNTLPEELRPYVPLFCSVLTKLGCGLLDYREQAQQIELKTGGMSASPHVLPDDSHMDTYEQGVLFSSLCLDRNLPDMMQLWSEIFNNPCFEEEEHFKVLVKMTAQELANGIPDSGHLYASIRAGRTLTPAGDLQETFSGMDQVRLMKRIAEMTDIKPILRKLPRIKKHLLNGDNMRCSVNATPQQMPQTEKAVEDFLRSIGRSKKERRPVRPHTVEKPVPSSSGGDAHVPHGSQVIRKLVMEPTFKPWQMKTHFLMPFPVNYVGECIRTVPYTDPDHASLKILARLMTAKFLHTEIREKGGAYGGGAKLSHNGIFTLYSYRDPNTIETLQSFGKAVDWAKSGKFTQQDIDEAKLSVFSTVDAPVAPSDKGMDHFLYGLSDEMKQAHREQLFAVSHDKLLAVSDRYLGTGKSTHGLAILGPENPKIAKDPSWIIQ
Description: Agonist activity at human PreP assessed as degradation of ATP synthase pF1beta subunit (2 to 56) after 2.5 hrs by Immunoblotting assay. Particulars: in the assay text read “(2 to 54)” for “(2 to 56)”. The essentials: (§1)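 Purified human PreP (1 μg) incubated with biotin-labeled pF1β (2–54) presequence peptide (0.02 μg) in 20 mM HEPES-KOH pH 8.0, 10 mM MgCl2, with compound at 0.00001–100 μM, for 2.5 h. Reactions were stopped with sample buffer and resolved on 12% Bis-Tris gel. Blot probed with anti-F1β (1:2000), HRP anti-rabbit, ECL. Bands quantified by densitometry versus hPreP alone. EC50 from nonlinear log(agonist) vs normalized response fit.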

For experiment [2], the target named is T2, Presequence protease, mitochondrial (Homo sapiens) (UniProt Q5JRX3).
T2 sequence (whole entry): T1 sequence (Q5JRX3 whole entry)
Description: Agonist activity at human PreP assessed as degradation of ATP synthase pF1beta subunit (2 to 54) after 2.5 hrs by Immunoblotting assay. A general note: A western blot detects proteins with antibodies after separation by electrophoresis.

Experiment [3] addresses T2, Presequence protease, mitochondrial (Homo sapiens). Nature of the experiment: (§2) Agonist activity at human PreP assessed as degradation of biotin-labeled amyloid beta (1 to 42) after 2.5 hrs by Immunoblotting assay. The essentials:
(§3)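 Biotin-labeled Aβ(1–42) (0.02 μg) incubated 2.5 h with 1 μg purified hPreP in 20 mM HEPES-KOH pH 8.0 with 10 mM MgCl2, compound 0.00001–100 μM. Products were run on 12% Bis-Tris gel and transferred to nitrocellulose. Membrane dried and blocked in 2% milk-PBS, then probed with ExtrAvidin peroxidase and ECL. Degradation measured relative to enzyme alone. EC50 from nonlinear log(agonist) vs normalized response regression.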

Experiment [4] deals with T1, Presequence protease, mitochondrial. Described as §2. The procedure, abridged:
as §3

Experiment [5] concerns the target T2, Presequence protease, mitochondrial (Homo sapiens). Description: Agonist activity at human PreP assessed as degradation of ATP synthase pF1beta subunit (2 to 56) after 2.5 hrs by Immunoblotting assay relative to control. Particulars: in the assay text read “(2 to 54)” for “(2 to 56)”. The procedure, abridged: as §1
For experiment [6] the target is unchanged. Description: Agonist activity at human PreP assessed as degradation of biotin-labeled amyloid beta (1 to 42) up to 1 uM after 2.5 hrs by Immunoblotting assay. The procedure, abridged: as §3
For experiment [7] the target is unchanged. Nature of the experiment: Agonist activity at human PreP assessed as degradation of fluorogenic substrate V at 1 uM measured for 10 mins by fluorometric analysis.
Experiment [8] shares this target. Nature of the experiment: Agonist activity at human PreP assessed as degradation of biotin-labeled amyloid beta (1 to 42) after 2.5 hrs by Immunoblotting assay relative to control. The essentials: as §3
For experiment [9] the target is unchanged. Nature of the experiment: Agonist activity at human PreP assessed as degradation of ATP synthase pF1beta subunit (2 to 54) at 1 uM after 2.5 hrs by Immunoblotting assay.
Experiment [10] concerns the target T1, Presequence protease, mitochondrial. Description: Agonist activity at human PreP assessed as degradation of fluorogenic substrate V measured for 10 mins by fluorometric analysis.

As usually defined, the EC50 is the concentration giving half of the maximal effect. `O=[N+]([O-])c1ccc2c(c1)N(Cc1cc(Br)ccc1O)C(c1cc(Br)ccc1O)N2Cc1cc(Br)ccc1O` (stereo not given): the EC50 in [1] is 601 nM; in experiment [4], 402 nM; in experiment [10], 57 nM. The Activity entry in [2] was “Dose-dependent effect”; in experiment [3], “Dose-dependent effect”; in experiment [5], 55%; in [8], 54%. Moreover, the outcome in experiment [6] and in experiment [9] was Active. For the same compound, the fold change (FC) in [7] was determined as 1.8.
